The target of test [1] is T1, Histone deacetylase 8 (Homo sapiens, UniProt Q9BY41).
T1 sequence (Q9BY41 whole entry): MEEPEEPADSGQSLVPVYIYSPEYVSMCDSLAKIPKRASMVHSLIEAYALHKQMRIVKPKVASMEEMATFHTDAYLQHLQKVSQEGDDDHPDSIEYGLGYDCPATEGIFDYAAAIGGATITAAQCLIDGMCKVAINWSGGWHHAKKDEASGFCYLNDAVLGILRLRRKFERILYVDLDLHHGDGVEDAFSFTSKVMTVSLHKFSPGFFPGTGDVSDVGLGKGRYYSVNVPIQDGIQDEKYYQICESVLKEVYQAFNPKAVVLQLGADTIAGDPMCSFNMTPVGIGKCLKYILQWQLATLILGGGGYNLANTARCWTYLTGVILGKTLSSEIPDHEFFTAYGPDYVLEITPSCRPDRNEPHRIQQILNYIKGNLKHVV
Kind of test: Inhibition of recombinant human HDAC8.

For test [2], the target named is Histone deacetylase 2 (Homo sapiens, UniProt Q92769). The test can be described thus: Inhibition of recombinant human HDAC2.
Sequence of Histone deacetylase 2 (Q92769 whole entry): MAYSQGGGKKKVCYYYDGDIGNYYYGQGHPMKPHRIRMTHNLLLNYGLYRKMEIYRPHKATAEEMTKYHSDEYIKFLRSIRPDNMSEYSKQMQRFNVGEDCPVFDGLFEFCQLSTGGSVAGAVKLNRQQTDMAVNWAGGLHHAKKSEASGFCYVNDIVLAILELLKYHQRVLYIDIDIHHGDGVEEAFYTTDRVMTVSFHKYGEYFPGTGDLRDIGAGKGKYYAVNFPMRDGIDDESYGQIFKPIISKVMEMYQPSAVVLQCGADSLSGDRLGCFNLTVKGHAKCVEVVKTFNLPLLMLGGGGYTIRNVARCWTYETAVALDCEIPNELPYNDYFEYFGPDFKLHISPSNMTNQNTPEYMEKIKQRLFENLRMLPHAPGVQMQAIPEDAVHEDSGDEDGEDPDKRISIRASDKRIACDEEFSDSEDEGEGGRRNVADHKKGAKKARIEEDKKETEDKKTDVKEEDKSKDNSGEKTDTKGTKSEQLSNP
Test [3] deals with Histone deacetylase. Kind of test: Inhibition of HDAC in human Cal27 cells. Format: cell-based. The conditions noted are these: cal-27.
The test system of test [4] is CAL-27. The test can be described thus: Cytotoxicity against human CAL27 cells assessed as reduction in cell viability by MTT assay. Format: functional, cell-based. (In general: Formazan colour is commonly taken as a measure of viable cells.)
Test [5] deals with Histone deacetylase 4 (Homo sapiens, UniProt P56524). The test can be described thus: Inhibition of recombinant human HDAC4.
Sequence of Histone deacetylase 4 (P56524 whole entry): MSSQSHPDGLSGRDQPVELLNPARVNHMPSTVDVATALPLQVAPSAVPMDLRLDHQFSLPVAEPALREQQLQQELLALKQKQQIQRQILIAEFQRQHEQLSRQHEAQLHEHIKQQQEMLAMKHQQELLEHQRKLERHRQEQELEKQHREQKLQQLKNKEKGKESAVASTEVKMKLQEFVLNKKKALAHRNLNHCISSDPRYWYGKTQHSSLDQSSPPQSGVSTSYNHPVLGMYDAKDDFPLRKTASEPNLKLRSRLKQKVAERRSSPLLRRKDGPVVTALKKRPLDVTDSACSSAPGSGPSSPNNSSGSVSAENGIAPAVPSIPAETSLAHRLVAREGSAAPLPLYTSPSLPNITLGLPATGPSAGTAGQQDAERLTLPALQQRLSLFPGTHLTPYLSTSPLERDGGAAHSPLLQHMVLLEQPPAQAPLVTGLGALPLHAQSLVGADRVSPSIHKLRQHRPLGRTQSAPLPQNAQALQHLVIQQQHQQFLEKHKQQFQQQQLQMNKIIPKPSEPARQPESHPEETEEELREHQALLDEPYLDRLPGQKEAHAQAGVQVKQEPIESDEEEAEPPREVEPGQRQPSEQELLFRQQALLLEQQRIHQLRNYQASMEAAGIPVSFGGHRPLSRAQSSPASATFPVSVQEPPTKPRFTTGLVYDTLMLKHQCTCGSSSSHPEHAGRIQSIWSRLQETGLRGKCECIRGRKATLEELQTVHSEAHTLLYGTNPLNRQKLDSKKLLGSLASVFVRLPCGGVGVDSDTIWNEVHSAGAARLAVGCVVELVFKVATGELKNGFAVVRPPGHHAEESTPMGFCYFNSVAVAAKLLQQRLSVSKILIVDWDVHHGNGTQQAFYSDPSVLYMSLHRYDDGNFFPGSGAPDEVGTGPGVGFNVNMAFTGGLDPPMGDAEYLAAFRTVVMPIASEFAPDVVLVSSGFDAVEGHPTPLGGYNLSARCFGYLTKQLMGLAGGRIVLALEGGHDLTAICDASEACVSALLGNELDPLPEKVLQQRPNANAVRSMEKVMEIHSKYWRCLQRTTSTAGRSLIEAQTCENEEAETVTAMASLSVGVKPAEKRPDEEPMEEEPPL
Test [6] addresses T2, Protein deacetylase HDAC6 (Homo sapiens, UniProt Q9UBN7).
T2 sequence (Q9UBN7 whole entry): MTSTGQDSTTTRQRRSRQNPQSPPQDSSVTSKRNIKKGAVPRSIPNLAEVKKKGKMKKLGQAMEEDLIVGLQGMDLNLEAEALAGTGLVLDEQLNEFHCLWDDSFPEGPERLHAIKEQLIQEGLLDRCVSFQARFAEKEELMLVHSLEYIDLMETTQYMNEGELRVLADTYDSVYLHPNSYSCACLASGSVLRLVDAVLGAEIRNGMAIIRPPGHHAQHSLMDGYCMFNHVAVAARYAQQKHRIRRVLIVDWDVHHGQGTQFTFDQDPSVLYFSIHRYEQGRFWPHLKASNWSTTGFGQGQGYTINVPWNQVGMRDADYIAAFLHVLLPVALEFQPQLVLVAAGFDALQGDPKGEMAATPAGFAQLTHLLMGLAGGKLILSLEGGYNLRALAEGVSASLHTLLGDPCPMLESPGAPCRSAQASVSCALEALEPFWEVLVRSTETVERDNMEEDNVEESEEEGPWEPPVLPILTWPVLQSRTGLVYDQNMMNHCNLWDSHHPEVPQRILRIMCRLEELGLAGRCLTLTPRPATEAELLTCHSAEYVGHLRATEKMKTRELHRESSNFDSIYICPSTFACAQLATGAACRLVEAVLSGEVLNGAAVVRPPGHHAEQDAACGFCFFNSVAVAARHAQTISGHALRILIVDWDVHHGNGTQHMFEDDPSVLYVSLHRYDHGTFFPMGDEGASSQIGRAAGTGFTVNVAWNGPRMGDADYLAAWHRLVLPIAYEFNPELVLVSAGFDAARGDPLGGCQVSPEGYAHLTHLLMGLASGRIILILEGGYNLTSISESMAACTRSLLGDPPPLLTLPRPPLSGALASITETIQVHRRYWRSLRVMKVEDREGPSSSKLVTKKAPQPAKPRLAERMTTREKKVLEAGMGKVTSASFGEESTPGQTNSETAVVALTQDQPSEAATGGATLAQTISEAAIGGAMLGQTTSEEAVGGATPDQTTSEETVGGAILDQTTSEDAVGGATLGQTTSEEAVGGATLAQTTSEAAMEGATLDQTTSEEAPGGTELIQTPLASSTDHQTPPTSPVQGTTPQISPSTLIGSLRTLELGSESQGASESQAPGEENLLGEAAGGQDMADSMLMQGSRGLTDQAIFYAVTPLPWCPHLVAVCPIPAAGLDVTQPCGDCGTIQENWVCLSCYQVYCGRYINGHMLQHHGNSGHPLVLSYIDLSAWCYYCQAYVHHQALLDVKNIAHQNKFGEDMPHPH
The test can be described thus: Inhibition of recombinant human HDAC6.

Test [7] deals with Histone deacetylase. The test can be described thus: Inhibition of HDAC in human A2780 cells. Format: cell-based.
Test [8] has as its system A2780. The test can be described thus: Cytotoxicity against human A2780 cells assessed as reduction in cell viability by MTT assay. Format: functional, cell-based.
The subject of test [9] is CAL-27. The test can be described thus: Induction of apoptosis in human CAL27 cells assessed as increase in caspase 3/7 activation at 0.4 uM incubated for 24 hrs by Hoechst 33342 staining based fluorescence assay. Format: functional, cell-based.
The target in test [10] is T3, Class 1 histone deacetylase (Homo sapiens) (UniProt Q13547+O15379+Q92769+Q9BY41). Kind of test: Inhibition of class 1 histone deacetylase in human CAL27 cells assessed as increase in H3 histone acetylation at 1.5 uM incubated for 24 hrs by immunoblot analysis. The class given is cell-based. The conditions noted are these: CAL-27. The method in brief: (§1)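 Cal27 and Cal27CisR cells incubated 24 h with vehicle or with inhibitor at 1.5, 3 or 5 µM. Western blot for α-tubulin, acetyl-α-tubulin and acetyl-histone H3.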
Background: A western blot detects proteins with antibodies after separation by electrophoresis.

Test [11] addresses T4, Protein deacetylase HDAC6 (Homo sapiens) (UniProt Q9UBN7).
T4 sequence (whole entry): T2 sequence (Q9UBN7 whole entry)
The test can be described thus: Inhibition of HDAC6 in human CAL27 cells assessed as increase in acetylated alpha-tubulin at 1.5 uM incubated for 24 hrs by immunoblot analysis. Format: cell-based. The conditions noted are these: CAL-27. The method in brief:
as §1

Test [12] deals with T4, Protein deacetylase HDAC6 (Homo sapiens). Kind of test: Inhibition of HDAC6 in human Cal27CisR cells assessed as increase in acetylated alpha-tubulin at 1.5 uM incubated for 24 hrs by immunoblot analysis. The class given is cell-based. The method in brief: as §1
Test [13] deals with T3, Class 1 histone deacetylase (Homo sapiens). The test can be described thus: Inhibition of class 1 histone deacetylase in human Cal27CisR cells assessed as increase in H3 histone acetylation at 1.5 uM incubated for 24 hrs by immunoblot analysis. The class given is cell-based. The method in brief: as §1
A short description of test [14]: Potentiation of cisplatin-induced cytotoxicity against human Cal27CisR cells assessed as shift factor by measuring ratio of cisplatin IC50 to cisplatin IC50 in presence of compound at 0.8 uM incubated for 72 hrs followed by cisplatin addition and measured after 72 hrs by MTT assay. Format: functional. The method in brief: (§2)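 MTT shift assay. Cal27 cells received HDACi at 0.2, 0.4 or 1.4 µM; Cal27CisR cells received 0.8 or 6 µM. Cells were incubated 72 h with a cisplatin range. Shift factor = cisplatin IC50 alone / cisplatin IC50 with HDACi, significance by t-test (p<0.05). Pooled mean of ≥3 experiments, each in triplicate.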

Test [15] is filed under the species Homo sapiens. Kind of test: Induction of apoptosis in human Cal27CisR cells assessed as increase in caspase 3/7 activation at 0.8 uM incubated for 24 hrs by Hoechst 33342 staining based fluorescence assay. Format: functional, cell-based.
Test [16] is filed under the species Homo sapiens. The test can be described thus: Potentiation of cisplatin-induced apoptosis in human Cal27CisR cells assessed as increase in caspase 3/7 activation at 0.8 uM incubated for 24 hrs followed by cisplatin addition by Hoechst 33342 staining based fluorescence assay. The class given is functional, cell-based. The method in brief: (§3)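 Cal27 cells pretreated with HDACi at 0.4, 0.8 or 2.8 µM, then 24 h more with 3 µM cisplatin. Cal27CisR cells pretreated at 0.8 or 8 µM, then 24 h with 25 µM cisplatin. 100 µM cisplatin as positive control. Active caspase 3/7 imaged by green fluorescence, nuclei counterstained with Hoechst 33342 (blue).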

The test system of test [17] is CAL-27. The test can be described thus: Potentiation of cisplatin-induced apoptosis in human CAL27 cells assessed as increase in caspase 3/7 activation at 0.4 uM incubated for 24 hrs followed by cisplatin addition by Hoechst 33342 staining based fluorescence assay. The class given is functional, cell-based. The method in brief: as §3
Test [18] relates to CAL-27. Kind of test: Potentiation of cisplatin-induced cytotoxicity against human CAL27 cells assessed as shift factor by measuring ratio of cisplatin IC50 to cisplatin IC50 in presence of compound at 0.2 uM incubated for 72 hrs followed by cisplatin addition and measured after 72 hrs by MTT assay. The class given is functional. The method in brief:
as §2

In test [19] the test system is CAL-27. Kind of test: Potentiation of cisplatin-induced cytotoxicity against human CAL27 cells assessed as shift factor by measuring ratio of cisplatin IC50 to cisplatin IC50 in presence of compound at 0.4 uM incubated for 72 hrs followed by cisplatin addition and measured after 72 hrs by MTT assay. The class given is functional. The method in brief: as §2
Test [20] concerns CAL-27. Kind of test: Potentiation of cisplatin-induced apoptosis in human CAL27 cells assessed as increase in caspase 3/7 activation at 0.8 uM incubated for 24 hrs followed by cisplatin addition by Hoechst 33342 staining based fluorescence assay. Format: functional, cell-based. In short, it runs like this:
as §3

In test [21] the test system is CAL-27. Kind of test: Induction of apoptosis in human CAL27 cells assessed as increase in caspase 3/7 activation at 0.8 uM incubated for 24 hrs by Hoechst 33342 staining based fluorescence assay. The class given is functional, cell-based.

The term Ki denotes the equilibrium dissociation constant of an inhibitor or competing ligand from its target. By IC50 is commonly meant the point on the concentration scale where inhibition reaches its midpoint.

Structures are written as SMILES. Calls of active or inactive are those of the source. The calls are words filed in the database; no cut-off is given here.

With `O=C(CCCCCONC(=O)c1cc(F)cc(F)c1)NO`, the inhibitory constant (Ki) is 14.7 µM in test [1], 0.58 µM in test [2], above 100 µM in [5] and 0.1 µM in [6]. Further, the half-inhibitory concentration (IC50) was 3.77 µM in test [3], 7.98 µM in test [4], 3.79 µM in test [7] and 13.7 µM in [8].
For the compound `COc1cc(OC)cc(C(=O)NOCCCCCC(=O)NO)c1`, the outcome in test [9], in test [15], in test [16] and in [17] was Active. In addition, the inhibition entry in [10], in test [11], in [12] and in test [13] was “Active” each time. Besides, the inhibition constant Ki in test [1] was determined as 5.69 µM; in test [2] it was 0.06 µM; in test [5], 49.2 µM; in [6], 0.03 µM. The half-inhibitory concentration (IC50) in test [3] was 0.45 µM; in test [4] it was 0.72 µM; in test [7], 0.83 µM; in test [8] it was 0.89 µM. Further, the PF in [14] is 12.8; in [18] it was 3.79.
Take `Cc1cc(C)cc(C(=O)NOCCCCCC(=O)NO)c1`: the inhibition result in test [10], in [11], in test [12] and in [13] was “Active” each time. The results for the PF in test [19] and in test [14] were 3 and 8.36, respectively. In addition, the Ki in test [1] was 4.81 µM; in test [2] it was 0.08 µM; in [5], above 100 µM; in [6], 0.05 µM. Moreover, the IC50 in [3] was 0.55 µM; in test [4] it was 0.76 µM; in test [7] it was 0.17 µM; in [8] it was 0.97 µM. The result in test [15], in test [20], in test [16] and in test [21] was Active.
For the compound `Cc1cc(C)cc(C(=O)NOCCCCC(=O)NO)c1`, the inhibition constant (Ki) in [1] is 22.3 µM; in test [2], 0.37 µM; in test [5] it was above 100 µM; in test [6] it was 0.42 µM. The IC50 was 3.36 µM in [3], 8.67 µM in [4], 4.24 µM in test [7] and 9.34 µM in [8].
As for `CC(C)(C)c1cc(C(=O)NOCCCCCC(=O)NO)cc(C(C)(C)C)c1`, the Ki in [1] is 28.1 µM; in test [2], 1.57 µM; in test [5] it was above 100 µM; in test [6], 2.15 µM. The IC50 in test [3] was 1.3 µM; in test [4], 1 µM; in [7], 0.93 µM; in test [8], 1.55 µM.
With `O=C(CCCCCONC(=O)c1cc(I)cc(I)c1I)NO`, the inhibitory constant (Ki) in [1] is 10 µM; in [2], 1.33 µM; in test [5] it was above 100 µM; in test [6] it was 0.33 µM. Besides, the 50% inhibitory concentration (IC50) in [3] amounted to 9.4 µM; in test [4] it was 45 µM; in test [7] it was 7.2 µM; in test [8], 64 µM.
With `O=C(CCCCCONC(=O)c1c(Cl)cncc1Cl)NO`, the inhibitory constant (Ki) in test [1] is 18.9 µM; in test [2] it was 1.36 µM; in [5] it was above 100 µM; in test [6] it was 0.35 µM. Also, the concentration for half-maximal inhibition (IC50) in [3] is 12.7 µM; in [4], 28.1 µM; in test [7], 14.5 µM; in [8] it was 68.4 µM.
Take `O=C(CCCCCONC(=O)c1cc(C(F)(F)F)cc(C(F)(F)F)c1)NO`: the inhibition constant Ki worked out at 4.9 µM in [1], 0.55 µM in [2], 83.7 µM in test [5] and 0.56 µM in test [6]. For the same compound, the 50% inhibitory concentration (IC50) in test [3] is 10.56 µM; in test [4] it was 15.8 µM; in [7], 11 µM; in [8], 30.5 µM.
For the compound `O=C(CCCCCONC(=O)c1cc(Br)cc(Br)c1)NO`, the Ki in test [1] came out at 4.44 µM; in [2] it was 0.21 µM; in [5], 31.8 µM; in test [6], 0.12 µM. The IC50 was found to be 1.8 µM in test [3], 3.63 µM in test [4], 1.65 µM in test [7] and 10.2 µM in test [8].

The values are drawn from ChEMBL document CHEMBL4609999, “Novel alkoxyamide-based histone deacetylase inhibitors reverse cisplatin resistance in chemoresistant cancer cells” (Bioorg Med Chem, 2020).
